The values that follow come from ChEMBL document CHEMBL4311989, “Anti-hepatitis-C virus activity and QSAR study of certain thiazolidinone and thiazolotriazine derivatives as potential NS5B polymerase inhibitors” (Eur J Med Chem, 2019).

The structures appear in SMILES notation.

Data set [1] concerns the target RNA-directed RNA polymerase (Hepacivirus hominis, UniProt O39930). Nature of the data set: Inhibition of recombinant HCV genotype 1a NS5B polymerase coincubated with HCV international ribosome entry site template sequence containing nucleotide residues 21-371 of HCV 5'-untranslated Escherichia coli DNA polymerase I region incubated for 3 hrs by scintillation/luminescence counter method. Further details: species or system Hepatitis C virus subtype 1a. The essentials: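 Recombinant GT1a NS5B RdRp, […] (GenBank AF356827), used at 0.26 ug/well; VCH-759 as non-nucleoside positive control; IC50 determined.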

The subject of the next data set is Hepatitis C virus. Description: Antiviral activity against HCV genotype 1a infected in human Huh7.5 cells assessed as reduction in viral replication by measuring HCV core antigen level by ELISA. It is filed as functional, organism-based, Hepacivirus hominis. To be noted: subtype 1a. The essentials:
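HCV GT1a replication in Huh-7.5 human hepatoma cells; HCV core protein quantified by core antigen ELISA per kit instructions. EC50 taken as concentration reducing HCV replication by 50%, with VCH-759 as reference.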
(In general: ELISA stands for enzyme-linked immunosorbent assay.)

For data set [2], the target named is RNA-directed RNA polymerase (Hepacivirus hominis) (UniProt O39930). Nature of the data set: Potency index, ratio of VCH-759 IC50 to compound IC50 for HCV genotype 1a recombinant NS5B polymerase coincubated with HCV international ribosome entry site template sequence containing nucleotide residues 21-371 of HCV 5'-untranslated Escherichia coli DNA polymerase I region. The settings on record: Hepatitis C virus subtype 1a.

A short description of data set [3]: Cytotoxicity against human THLE2 cells assessed as reduction in cell viability incubated for 24 hrs by MTT assay. It is filed as cell-based, THLE-2. The essentials:
(§1)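 Transformed normal human cells (THLE-2 liver epithelial; RPTEC/TERT1 proximal tubular epithelial) exposed to compound; viability read by MTT reduction to formazan. CC50 defined as concentration reducing cell viability by 50%; VCH-759 run as reference.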
(Formazan colour is commonly taken as a measure of viable cells.)

The nature of data set [4]: Selectivity index, ratio of CC50 for human THLE2 cells to EC50 for HCV infected in human Huh7.5 cells. It is filed as toxicity, cell-based. To be noted: THLE2 cells (CC50) and HCV-infected Huh7.5 cells (EC50). The essentials:
(§2)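 SI computed as CC50 on THLE-2 or RPTEC/TERT1 (MTT viability) divided by EC50 from HCV-infected Huh7.5 cells (core antigen ELISA).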

Data set [5] in a line: Selectivity index, ratio of CC50 for human RPTEC/TERT1 cells to EC50 for HCV infected in human Huh7.5 cells. It is filed as toxicity, cell-based. To be noted: read-out: Ratio CC50/EC50. The essentials: as §2
Data set [6] in a line: Cytotoxicity against human RPTEC/TERT1 cells assessed as reduction in cell viability incubated for 24 hrs by MTT assay. It is filed as cell-based. The essentials:
as §1

As to `COc1ccc(/C=c2/sc3n(c2=O)CN(c2ccccc2)CN=3)cc1`, the IC50 in data set [1] was 0.2 µM. The EC50 in the data set on Hepatitis C virus is 12.6 µM.
In the same order, the values of `O=C(C/N=C1/S/C(=C\c2ccccc2)C(=O)N1c1ccccc1)Nc1ccccc1` are 0.76 µM and 8.98 µM.
Consider `O=C(CN1C(=O)S/C(=C\c2ccccc2)C1=O)Nc1ccc(Cl)cc1`, for which, in data set [1], the half-inhibitory concentration (IC50) amounted to 0.14 µM. In the data set on Hepatitis C virus, the EC50 stood at 16.7 µM.
On to `O=C(CN1C(=O)S/C(=C\c2ccc(F)cc2)C1=O)Nc1ccc(Cl)cc1`, for which the IC50 in data set [1] was 0.1 µM. Further, in the data set on Hepatitis C virus, the EC50 amounted to 16.9 µM. For the same molecule, in data set [2], the Ratio IC50 fell in the range of 1 to 2.
Consider `O=C(CN1C(=O)S/C(=C\c2ccc(F)cc2)C1=O)Nc1ccccc1`, for which the IC50 in data set [1] worked out at 0.14 µM. Further, the EC50 in the data set on Hepatitis C virus came out at 8.4 µM.
Taken in the same sequence, the figures for `COc1ccc(NC(=O)CN2C(=O)S/C(=C\c3ccc(F)cc3)C2=O)cc1` were 0.39 µM and 10.8 µM.
In the same order, the values of `COc1ccc(NC(=O)CN2C(=O)S/C(=C\c3ccccc3Cl)C2=O)cc1` are 1.2 µM and 11 µM.
In the same order, the values of `COc1ccc(NC(=O)CN2C(=O)S/C(=C\c3ccc(Cl)cc3)C2=O)cc1` are 0.37 µM and 43.9 µM.
Turning to `COc1ccc(/C=C2\SC(=O)N(CC(=O)Nc3ccccc3)C2=O)cc1`, the half-maximal inhibitory concentration (IC50) in data set [1] amounted to 0.25 µM. Moreover, the EC50 in the data set with Hepatitis C virus stood at 11.6 µM.
In the same order, the values of `COc1ccc(N2CN=c3s/c(=C/c4ccc(Cl)cc4Cl)c(=O)n3C2)cc1` are 0.22 µM and 13.2 µM.
Taken in the same sequence, the figures for `O=c1/c(=C\c2ccccc2Cl)sc2n1CN(c1ccccc1)CN=2` were 0.43 µM and 30.7 µM.
For `O=C(CN1C(=O)S/C(=C\c2ccccc2Cl)C1=O)Nc1ccccc1`, the CC50 at 24 h in data set [3] is 103 µM; in data set [6], 161 µM. The values for the selectivity ratio in data set [4] and in data set [5] were 27 and 42.5, respectively. Moreover, the IC50 in data set [1] is 0.035 µM. The EC50 in the data set with Hepatitis C virus was 3.8 µM. Besides, in data set [2], the Ratio IC50 was 4.
Take `COc1ccc(N2CN=c3s/c(=C/c4ccc(F)cc4)c(=O)n3C2)cc1`: the IC50 in data set [1] was determined as 0.07 µM. The EC50 in the data set with Hepatitis C virus was determined as 40.1 µM. The Ratio IC50 in data set [2] fell in the range of 1 to 2.
Take `O=c1/c(=C\c2ccc(Cl)cc2Cl)sc2n1CN(c1ccccc1)CN=2`: the IC50 in data set [1] was 1.37 µM. Further, the EC50 in the data set with Hepatitis C virus amounted to 14.5 µM.
Taken in the same sequence, the figures for `COc1ccc(N2CN=c3s/c(=C/c4ccccc4)c(=O)n3C2)cc1` were 0.75 µM and 10.8 µM.
In the same order, the values of `O=C(CN1C(=O)S/C(=C\c2ccc(Cl)cc2Cl)C1=O)Nc1ccc(Cl)cc1` are 5.12 µM and 44 µM.
In the same order, the values of `COc1ccc(/C=C2\SC(=O)N(CC(=O)Nc3ccc(OC)cc3)C2=O)cc1` are 0.78 µM and 19.6 µM.
Take `COc1ccc(NC(=O)CN2C(=O)S/C(=C\c3ccccc3)C2=O)cc1`: in data set [1], the IC50 was 0.45 µM. Also, the EC50 in the data set on Hepatitis C virus came out at 10.6 µM.
As for `O=c1/c(=C\c2ccc(Cl)cc2)sc2n1CN(c1ccccc1)CN=2`, in data set [1], the IC50 was determined as 0.12 µM. Besides, in the data set with Hepatitis C virus, the concentration giving a half-maximal response (EC50) was 10.9 µM. In addition, in data set [2], the Ratio IC50 was in the range of 1 to 2.
On to `O=C(CN1C(=O)S/C(=C\c2ccc(Cl)cc2Cl)C1=O)Nc1ccccc1`, for which, in data set [1], the IC50 came out at 0.44 µM. For the same molecule, in the data set with Hepatitis C virus, the EC50 was 10.8 µM.
For the molecule `O=c1/c(=C\c2ccccc2Cl)sc2n1CN(c1ccc(Cl)cc1)CN=2`, in data set [1], the IC50 was determined as 0.09 µM. Moreover, the concentration giving a half-maximal response (EC50) in the data set on Hepatitis C virus turned out to be 13.8 µM. Also, the Ratio IC50 in data set [2] lay in the range of 1 to 2.
With `O=C(CN1C(=O)S/C(=C\c2ccccc2Cl)C1=O)Nc1ccc(Cl)cc1`, the IC50 in data set [1] was found to be 2.99 µM. Also, the EC50 with Hepatitis C virus came out at 6.47 µM.
Taken in the same sequence, the figures for `COc1ccc(N2CN=c3s/c(=C/c4ccc(Cl)cc4)c(=O)n3C2)cc1` were 3.53 µM and 10.3 µM.
Taken in the same sequence, the figures for `O=C(CN1C(=O)S/C(=C\c2ccc(Cl)cc2)C1=O)Nc1ccc(Cl)cc1` were 0.21 µM and 7.8 µM.
As to `COc1ccc(/C=c2/sc3n(c2=O)CN(c2ccc(Cl)cc2)CN=3)cc1`, the IC50 in data set [1] came out at 0.99 µM. For the same molecule, the concentration for a half-maximal effect (EC50) with Hepatitis C virus stood at 24.3 µM.
In the same order, the values of `O=c1/c(=C\c2ccc(Cl)cc2Cl)sc2n1CN(c1ccc(Cl)cc1)CN=2` are 0.54 µM and 9.5 µM.
In the same order, the values of `O=c1/c(=C\c2ccc(F)cc2)sc2n1CN(c1ccccc1)CN=2` are 2.2 µM and 18.7 µM.
Taken in the same sequence, the figures for `COc1ccc(N2CN=c3s/c(=C/c4ccccc4Cl)c(=O)n3C2)cc1` were 1.26 µM and 13.5 µM.
Regarding `O=C(CN1C(=O)S/C(=C\c2ccccc2)C1=O)Nc1ccccc1`, the IC50 in data set [1] is 4.8 µM. In the data set on Hepatitis C virus, the EC50 came out at 19.6 µM.
Take `CC1CCC(C(=O)N(c2cc(-c3ccccc3)sc2C(=O)O)C2CCC(O)CC2)CC1` (configuration not stated) [VCH-759]: the CC50 at 24 h in data set [3] was 61.8 µM; in data set [6], 81.3 µM. Besides, the selectivity ratio in data set [4] worked out at 11.7; in data set [5], 15.4. In addition, in data set [1], the IC50 came to 0.14 µM. Also, the EC50 with Hepatitis C virus is 5.29 µM.
For the molecule `COc1ccc(NC(=O)CN2C(=O)S/C(=C\c3ccc(Cl)cc3Cl)C2=O)cc1`, in data set [1], the IC50 came to 0.32 µM. Besides, the EC50 in the data set on Hepatitis C virus is 43.9 µM.
Taken in the same sequence, the figures for `O=c1/c(=C\c2ccccc2)sc2n1CN(c1ccccc1)CN=2` were 0.62 µM and 13.3 µM.
In the same order, the values of `N=C1S/C(=C\c2ccccc2)C(=O)N1c1ccccc1` are 0.58 µM and 11.1 µM.
Consider `COc1ccc(/C=c2/sc3n(c2=O)CN(c2ccc(OC)cc2)CN=3)cc1`, for which the IC50 in data set [1] stood at 0.54 µM. In addition, in the data set with Hepatitis C virus, the EC50 was 9.54 µM.
In the same order, the values of `COc1ccc(/C=C2\SC(=O)N(CC(=O)Nc3ccc(Cl)cc3)C2=O)cc1` are 0.28 µM and 7.93 µM.
As to `O=C(CN1C(=O)S/C(=C\c2ccc(Cl)cc2)C1=O)Nc1ccccc1`, in data set [1], the IC50 is 0.085 µM. Also, in the data set on Hepatitis C virus, the EC50 came to 11.1 µM. Moreover, the Ratio IC50 in data set [2] lay within 1 to 2.
For `O=c1/c(=C\c2ccccc2)sc2n1CN(c1ccc(Cl)cc1)CN=2`, the IC50 in data set [1] came to 0.49 µM. Further, the half-maximal effective concentration (EC50) in the data set with Hepatitis C virus is 19.3 µM.
Taken in the same sequence, the figures for `O=c1/c(=C\c2ccc(F)cc2)sc2n1CN(c1ccc(Cl)cc1)CN=2` were 0.2 µM and 6.58 µM.
In the same order, the values of `O=c1/c(=C\c2ccc(Cl)cc2)sc2n1CN(c1ccc(Cl)cc1)CN=2` are 1.82 µM and 10.8 µM.

One may read the IC50 as the concentration that inhibits the measured activity by half. The EC50 is the concentration giving half of the maximal effect. The CC50 is the concentration at which the toxic effect on the cells reaches its halfway point.
